Experimental data taken from ChEMBL document CHEMBL3868583, “6-Aryl substituted 4-(4-cyanomethyl) phenylamino quinazolines as a new class of isoform-selective PI3K-alpha inhibitors” (Eur J Med Chem, 2016).

Assays:
[1] = Downregulation of PI3Kbeta expression in human MCF7 cells at 30 uM by Western blot analysis; type: functional, cell-based
In short: (§1)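 MCF-7 or PC-3 cells (2 × 10^6) treated with compound, lysed (1 × 10^6 cells) in cold NP-40 buffer with protease inhibitors 30 min on ice, 12,000 g 10 min 4 °C. 50 µg protein per lane on SDS-PAGE, PVDF transfer, 5% milk block, primary antibody 2 h, HRP secondary 1 h, ECL on film; β-actin internal control.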

MCF7 [2] = assay: Induction of cell cycle arrest in human MCF7 cells assessed as apoptotic cells at 20 uM after 24 hrs by propidium iodide-staining based FACS analysis (reference value: 8 %); type: functional
In short: (§2)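 MCF-7 or PC-3 cells treated at indicated concentrations for 24 h, pelleted, PBS-washed, fixed in ice-cold 70% ethanol overnight at 4 °C. RNase 0.2 mg/mL 1 h at 37 °C, propidium iodide 10 µg/mL 30 min dark. 10,000 events (FL2-A vs FL2-W) by flow cytometry; fractions in apoptosis/sub-G1, G1, S, G2-M.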

MCF7 [3] = assay: Induction of cell cycle arrest in human MCF7 cells assessed as accumulation at G2 phase at 20 uM after 24 hrs by propidium iodide-staining based FACS analysis (reference value: 20 %); type: functional; in short: as §2
MCF7 [4] = assay: Induction of cell cycle arrest in human MCF7 cells assessed as apoptotic cells at 30 uM after 24 hrs by propidium iodide-staining based FACS analysis (reference value: 8 %); type: functional; in short: as §2
MCF7 [5] = assay: Induction of cell cycle arrest in human MCF7 cells assessed as accumulation at G2 phase at 30 uM after 24 hrs by propidium iodide-staining based FACS analysis (reference value: 20 %); type: functional; in short: as §2
MCF7 [6] = assay: Induction of cell cycle arrest in human MCF7 cells assessed as accumulation at S phase at 30 uM after 24 hrs by propidium iodide-staining based FACS analysis (reference value: 30 %); type: functional; in short: as §2
Mus musculus [7] = assay: Toxicity in Swiss mouse implanted with Swiss mouse EAC cells assessed as body weight at 25 mg/kg, ip administered for 1 to 9 days measured on day 1 (reference value: 22.8 g); type: organism-based, Ehrlich; settings: in vivo
Mus musculus [8] = assay: Toxicity in Swiss mouse implanted with Swiss mouse EAC cells assessed as body weight at 25 mg/kg, ip administered for 1 to 9 days measured on day 9 (reference value: 27.7 g); type: organism-based, Ehrlich; settings: in vivo
Mus musculus [9] = assay: Toxicity in Swiss mouse implanted with Swiss mouse EAC cells assessed as body weight at 25 mg/kg, ip administered for 1 to 9 days measured on day 12 (reference value: 28.4 g); type: organism-based, Ehrlich; settings: in vivo
Mus musculus [10] = assay: Toxicity in Swiss mouse implanted with Swiss mouse EAT cells assessed as body weight at 25 mg/kg, ip administered for 1 to 9 days measured on day 5 (reference value: 22.6 g); type: organism-based; settings: in vivo
Mus musculus [11] = assay: Toxicity in Swiss mouse implanted with Swiss mouse EAT cells assessed as body weight at 15 mg/kg, ip administered for 1 to 9 days measured on day 9 (reference value: 22.8 g); type: organism-based; settings: in vivo
Mus musculus [12] = assay: Toxicity in Swiss mouse implanted with Swiss mouse EAT cells assessed as body weight at 15 mg/kg, ip administered for 1 to 9 days measured on day 13 (reference value: 24.1 g); type: organism-based; settings: in vivo
[13] = Anticancer activity against Swiss mouse EAT cells implanted in Swiss mouse assessed as tumor growth inhibition at 15 mg/kg, ip administered for 1 to 9 days measured on day 13 relative to control; type: functional; settings: read-out: TGI
In short: (§3)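 Solid tumor: 1 × 10^7 EAC cells (harvested from 8-10 day ascitic Swiss mice) injected intramuscularly into right thigh of male Swiss mice, day 0; randomized next day (n=7 treated, 10 control). Dosing i.p. days 1-9; saline 0.2 ml control, 5-FU 22 mg/kg reference.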

[14] = Anticancer activity against Swiss mouse EAT cells implanted in Swiss mouse assessed as tumor growth inhibition at 25 mg/kg, ip administered for 1 to 9 days measured on day 13 relative to control; type: functional; settings: read-out: TGI; in short: as §3
[15] = target: T1, Phosphatidylinositol 4,5-bisphosphate 3-kinase catalytic subunit alpha isoform (Homo sapiens, UniProt P42336); settings: MCF7, 30 uM
T1 sequence (P42336 whole entry, canonical isoform): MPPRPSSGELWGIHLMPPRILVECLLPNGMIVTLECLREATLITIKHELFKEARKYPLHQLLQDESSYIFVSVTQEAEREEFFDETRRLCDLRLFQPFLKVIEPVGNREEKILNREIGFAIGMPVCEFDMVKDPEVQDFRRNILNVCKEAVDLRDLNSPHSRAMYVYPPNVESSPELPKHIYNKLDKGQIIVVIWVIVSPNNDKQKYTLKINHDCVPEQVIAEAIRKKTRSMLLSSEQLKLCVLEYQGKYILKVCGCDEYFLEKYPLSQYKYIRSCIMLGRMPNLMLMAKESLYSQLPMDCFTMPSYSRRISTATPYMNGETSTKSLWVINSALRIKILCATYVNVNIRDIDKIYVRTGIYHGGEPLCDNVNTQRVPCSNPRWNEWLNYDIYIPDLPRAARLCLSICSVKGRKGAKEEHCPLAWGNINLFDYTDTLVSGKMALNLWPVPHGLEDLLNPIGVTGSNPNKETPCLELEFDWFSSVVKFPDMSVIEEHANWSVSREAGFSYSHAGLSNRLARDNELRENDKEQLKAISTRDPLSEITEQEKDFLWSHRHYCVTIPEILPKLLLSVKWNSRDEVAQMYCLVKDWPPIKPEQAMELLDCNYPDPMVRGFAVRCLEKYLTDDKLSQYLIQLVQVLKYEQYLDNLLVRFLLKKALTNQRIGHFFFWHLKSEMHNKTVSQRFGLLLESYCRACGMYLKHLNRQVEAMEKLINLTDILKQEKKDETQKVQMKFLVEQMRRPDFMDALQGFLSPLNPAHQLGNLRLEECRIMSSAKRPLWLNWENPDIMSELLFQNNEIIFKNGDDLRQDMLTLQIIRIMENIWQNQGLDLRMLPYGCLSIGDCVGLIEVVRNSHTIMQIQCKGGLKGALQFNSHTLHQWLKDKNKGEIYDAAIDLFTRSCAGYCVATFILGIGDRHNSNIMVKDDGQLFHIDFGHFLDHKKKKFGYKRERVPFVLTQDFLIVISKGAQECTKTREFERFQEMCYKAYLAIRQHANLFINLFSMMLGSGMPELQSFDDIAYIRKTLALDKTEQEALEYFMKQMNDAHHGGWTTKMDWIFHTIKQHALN

[16] = Cytotoxicity against human PC3 cells assessed as cell growth inhibition after 12 hrs by MTT assay; type: functional; settings: PC-3, 12 h
[17] = Downregulation of PI3Kalpha expression in human PC3 cells at 30 uM by Western blot analysis; type: functional, cell-based; settings: PC-3; in short: as §1
[18] = Downregulation of PI3Kdelta expression in human PC3 cells at 30 uM by Western blot analysis; type: functional, cell-based; settings: PC-3; in short: as §1
[19] = target: T1, Phosphatidylinositol 4,5-bisphosphate 3-kinase catalytic subunit alpha isoform; assay: Inhibition of PI3Kalpha in human PC3 cells assessed as suppression of akt phosphorylation at Ser-473 residue at 30 uM Western blot analysis; type: cell-based; settings: PC-3
PC-3 [20] = assay: Induction of cell cycle arrest in human PC3 cells assessed as apoptotic cells at 10 uM after 24 hrs by propidium iodide-staining based FACS analysis (reference value: 2 %); type: functional
In short: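 PC-3 cells exposed 24 h at indicated concentrations, pelleted, fixed overnight in ice-cold 70% ethanol at 4 °C, RNase 0.2 mg/mL at 37 °C 1 h, propidium iodide 10 µg/mL 30 min in dark; 10,000 events acquired (FL2-A vs FL2-W); DNA histograms modelled for apoptotic (sub-G1), G1, S and G2-M fractions.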

PC-3 [21] = assay: Induction of cell cycle arrest in human PC3 cells assessed as accumulation at G1 phase at 20 uM after 24 hrs by propidium iodide-staining based FACS analysis (reference value: 39 %); type: functional; in short: as §2
PC-3 [22] = assay: Induction of cell cycle arrest in human PC3 cells assessed as accumulation at G1 phase at 30 uM after 24 hrs by propidium iodide-staining based FACS analysis (reference value: 39 %); type: functional; in short: as §2
PC-3 [23] = assay: Induction of cell cycle arrest in human PC3 cells assessed as accumulation at G2 phase at 30 uM after 24 hrs by propidium iodide-staining based FACS analysis (reference value: 17 %); type: functional; in short: as §2
PC-3 [24] = assay: Induction of apoptosis in human PC3 cells assessed as loss of mitochondrial membrane potential at 30 uM after 24 hrs by rhodamine-123-staining based FACS analysis (reference value: 5 % ); type: functional
In short: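 Cells (MCF-7 or PC-3) exposed to indicated concentrations for 24 h; rhodamine-123 (5 µM) added 1 h before end. Cells collected, PBS-washed; fluorescence of 10,000 events read in FL-1 by flow cytometry, loss of mitochondrial potential scored as decreased intensity.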

Mus musculus [25] = assay: Toxicity in Swiss mouse implanted with Swiss mouse EAC cells assessed as body weight at 70 mg/kg, ip administered for 1 to 9 days measured on day 1 (reference value: 22.8 g); type: organism-based, Ehrlich; settings: in vivo
Mus musculus [26] = assay: Toxicity in Swiss mouse implanted with Swiss mouse EAC cells assessed as mortality at 70 mg/kg, ip administered for 1 to 9 days measured on day 12; type: organism-based, Ehrlich; settings: in vivo
In short: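 1×10^7 EAC cells injected intraperitoneally into Swiss mice on day 0. Mice randomized next day: treated groups n=7, saline control n=10 (0.2 ml i.p.). Dosing i.p. days 1–9. Sacrifice on day 12; ascitic fluid collected from the peritoneal cavity. % tumor growth inhibition from total tumor cell count versus control. Body weight and mortality tracked.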

Work on `N#CCc1ccc(Nc2ncnc3ccc(-c4ccc5[nH]ccc5c4)cc23)cc1` yielded an Activity [1] of 4%, an Activity (MCF7 [2]) of 12% and an Activity (MCF7 [3]) of 7%. It also gave an Activity (MCF7 [4]) of 37%, an Activity (MCF7 [5]) of 4% and an Activity (MCF7 [6]) of 53%. It also gave an Activity (Mus musculus [7]) of 20.57 g, an Activity (Mus musculus [8]) of 22.57 g and an Activity (Mus musculus [9]) of 23.8 g. It also gave an Activity (Mus musculus [10]) of 20.61 g, an Activity (Mus musculus [11]) of 20.71 g and an Activity (Mus musculus [12]) of 22.57 g. For the same molecule, the inhibition in vivo at 15 mg/kg [13] was 34.3%, the inhibition in vivo at 25 mg/kg [14] was 36.5% and the inhibition [15] was 80%.

With `N#CCc1ccc(Nc2ncnc3ccc(-c4cncc5ccccc45)cc23)cc1` the GI50 [16] was 189 µM, the Activity [17] was 100% and the Activity [18] was 32%. The inhibition [19] was 50%, the Activity (PC-3 [20]) was 4% and the Activity (PC-3 [21]) was 65%. For the same molecule, the Activity (PC-3 [22]) was 42%, the Activity (PC-3 [23]) was 12% and the Activity (PC-3 [24]) was 18%. The Activity (Mus musculus [25]) was 21.42 g and the Activity (Mus musculus [26]) was “Non-Toxic”.
